Results: paper PMC8985159 (RSC Chemical Biology, 2022)

Key:
Sirt1_134-747 = molecular target: T1, Sirt1_134-747 (Homo sapiens, UniProt Q96EB6); experiment: Sirtuin deacetylation activity assay; type: biochemical
T1 sequence (Q96EB6 134-747): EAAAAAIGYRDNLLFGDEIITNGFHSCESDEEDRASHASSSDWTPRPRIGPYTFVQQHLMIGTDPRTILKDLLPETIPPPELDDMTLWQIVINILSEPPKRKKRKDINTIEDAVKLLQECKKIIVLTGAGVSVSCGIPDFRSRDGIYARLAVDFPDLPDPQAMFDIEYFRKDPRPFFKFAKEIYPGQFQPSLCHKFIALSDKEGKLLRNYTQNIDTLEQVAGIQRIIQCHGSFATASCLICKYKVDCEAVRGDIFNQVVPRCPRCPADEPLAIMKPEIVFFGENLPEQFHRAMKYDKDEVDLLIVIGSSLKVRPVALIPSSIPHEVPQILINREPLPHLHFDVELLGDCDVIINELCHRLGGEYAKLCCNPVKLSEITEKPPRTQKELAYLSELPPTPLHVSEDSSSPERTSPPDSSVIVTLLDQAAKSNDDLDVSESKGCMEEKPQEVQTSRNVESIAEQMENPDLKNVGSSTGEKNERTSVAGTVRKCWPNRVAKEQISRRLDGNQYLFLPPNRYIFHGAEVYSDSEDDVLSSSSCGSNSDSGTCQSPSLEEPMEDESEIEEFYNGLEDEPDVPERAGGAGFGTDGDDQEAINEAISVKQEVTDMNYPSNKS

[1] = molecular target: T2, N-terminally labelled Nluc-Sirt2 fusion protein (Homo sapiens, UniProt Q8IXJ6); experiment: NanoBRET assay, N-terminal Nluc-Sirt2 fusion in HEK293T cells
T2 sequence (Q8IXJ6 50-356): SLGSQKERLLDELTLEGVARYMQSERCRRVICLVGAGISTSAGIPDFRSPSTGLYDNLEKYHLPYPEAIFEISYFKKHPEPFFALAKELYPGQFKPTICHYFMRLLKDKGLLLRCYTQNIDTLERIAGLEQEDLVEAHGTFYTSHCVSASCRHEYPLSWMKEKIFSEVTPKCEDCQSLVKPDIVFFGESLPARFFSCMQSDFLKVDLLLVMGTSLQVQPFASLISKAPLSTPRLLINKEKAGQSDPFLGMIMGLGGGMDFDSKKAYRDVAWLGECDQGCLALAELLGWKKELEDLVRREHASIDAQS

Sirt3_118-395 = molecular target: T3, Sirt3_118-395 (Homo sapiens, UniProt Q9NTG7); experiment: Sirtuin deacetylation activity assay; type: biochemical
T3 sequence (Q9NTG7 118-395): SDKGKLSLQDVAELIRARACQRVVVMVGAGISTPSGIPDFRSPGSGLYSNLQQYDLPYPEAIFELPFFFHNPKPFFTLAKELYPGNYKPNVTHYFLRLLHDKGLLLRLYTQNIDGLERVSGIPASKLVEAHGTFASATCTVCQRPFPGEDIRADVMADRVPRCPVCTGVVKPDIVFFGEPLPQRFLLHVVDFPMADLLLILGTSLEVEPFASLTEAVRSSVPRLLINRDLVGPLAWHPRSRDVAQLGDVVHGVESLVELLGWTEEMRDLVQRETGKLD

human recombinant HDAC1 = human recombinant HDAC1 (Homo sapiens, UniProt Q13547); experiment: HDAC1 activity assay; type: biochemical
Summary of the method: (§1)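 Enzyme was incubated with serially diluted test compound in DMSO and ZMAL (added from a 126 μM solution) for 90 min at 37 °C. Stop solution (33 μM trichostatin A, 6 mg/mL trypsin) was added, followed by 30 min at 37 °C. Fluorescence read at Ex 390 / Em 460 nm.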

Sirt2_56-356 [2] = molecular target: T4, Sirt2_56-356 (Homo sapiens, UniProt Q8IXJ6); experiment: Sirt2 demyristoylation activity assay; type: biochemical
T4 sequence (Q8IXJ6 56-356): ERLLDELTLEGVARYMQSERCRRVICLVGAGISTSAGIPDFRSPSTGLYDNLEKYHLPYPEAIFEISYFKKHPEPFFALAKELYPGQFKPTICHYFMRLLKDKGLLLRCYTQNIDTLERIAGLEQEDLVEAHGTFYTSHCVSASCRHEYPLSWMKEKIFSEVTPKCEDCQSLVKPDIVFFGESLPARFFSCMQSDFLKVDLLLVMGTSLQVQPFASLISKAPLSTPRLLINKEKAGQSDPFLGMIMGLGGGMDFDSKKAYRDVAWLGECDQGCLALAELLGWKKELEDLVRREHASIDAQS

Sirt2_56-356 [3] = molecular target: T4, Sirt2_56-356; experiment: Sirtuin deacetylation activity assay; type: biochemical; conditions: In vitro Sirt2 activity assay IC50, Table 2
human recombinant HDAC6 = molecular target: T5, human recombinant HDAC6 (Homo sapiens, UniProt Q9UBN7); experiment: HDAC6 activity assay; type: biochemical
T5 sequence (Q9UBN7 1-1215): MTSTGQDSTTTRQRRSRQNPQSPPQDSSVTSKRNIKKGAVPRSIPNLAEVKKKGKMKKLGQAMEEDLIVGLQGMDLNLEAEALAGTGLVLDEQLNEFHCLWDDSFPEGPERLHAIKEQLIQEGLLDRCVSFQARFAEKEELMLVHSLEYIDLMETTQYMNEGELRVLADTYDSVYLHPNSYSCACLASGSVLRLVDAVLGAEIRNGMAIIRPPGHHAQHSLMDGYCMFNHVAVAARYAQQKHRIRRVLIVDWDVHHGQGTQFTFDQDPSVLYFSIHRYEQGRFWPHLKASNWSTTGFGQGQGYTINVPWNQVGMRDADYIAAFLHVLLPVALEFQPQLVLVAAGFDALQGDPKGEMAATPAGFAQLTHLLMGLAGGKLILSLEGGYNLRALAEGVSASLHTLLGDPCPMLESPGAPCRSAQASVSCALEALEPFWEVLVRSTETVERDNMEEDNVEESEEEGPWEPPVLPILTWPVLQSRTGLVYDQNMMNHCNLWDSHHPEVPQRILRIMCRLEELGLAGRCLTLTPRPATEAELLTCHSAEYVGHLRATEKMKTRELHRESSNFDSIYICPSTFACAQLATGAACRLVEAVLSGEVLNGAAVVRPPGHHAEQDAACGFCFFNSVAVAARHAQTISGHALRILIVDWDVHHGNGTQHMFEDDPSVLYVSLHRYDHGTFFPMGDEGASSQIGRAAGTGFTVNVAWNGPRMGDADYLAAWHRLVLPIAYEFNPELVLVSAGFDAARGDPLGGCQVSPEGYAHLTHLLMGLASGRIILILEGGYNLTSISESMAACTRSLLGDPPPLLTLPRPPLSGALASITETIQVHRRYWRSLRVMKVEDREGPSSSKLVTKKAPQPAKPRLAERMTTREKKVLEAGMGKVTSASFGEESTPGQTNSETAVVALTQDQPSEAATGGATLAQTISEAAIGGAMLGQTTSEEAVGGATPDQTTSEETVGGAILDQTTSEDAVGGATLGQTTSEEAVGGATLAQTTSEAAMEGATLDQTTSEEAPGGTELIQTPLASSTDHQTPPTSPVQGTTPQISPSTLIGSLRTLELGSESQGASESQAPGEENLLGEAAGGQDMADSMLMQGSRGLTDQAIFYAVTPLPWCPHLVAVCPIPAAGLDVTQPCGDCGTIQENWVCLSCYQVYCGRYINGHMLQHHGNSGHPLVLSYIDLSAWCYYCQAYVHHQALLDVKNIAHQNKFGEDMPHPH
Summary of the method: as §1

[4] = system: α-tubulin acetylation in PC-3M-luc cells; experiment: Acetylation levels of α-tubulin by immunofluorescence; type: cell-based, human; conditions: 20 μM, 5 hours
Summary of the method: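 PC-3M-luc cells were plated at 20 000 per well, incubated overnight at 37 °C and 5% CO2, then exposed to 20 μM test compound for 5 h. They were fixed in 4% PFA for 8–10 min at RT and extracted with PBS/0.1% Triton X-100. Blocking used PBS/0.1% Triton/5% FCS. […] Read-out was immunofluorescence microscopy.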

HEK293T cells = experiment: Cell viability assay; type: cell-based; conditions: Homo sapiens, HEK-293T
Summary of the method: (§2)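 MTS/PMS (20:1) viability assay. Cells were seeded at 2000 per well with test compound or vehicle (0.5% DMSO final) and incubated 72 or 120 h at 37 °C, 5% CO2. Absorbance was read 2–4 h after reagent addition. Media: HEK293T in DMEM with 10% FBS, 2 mM glutamine and 1% pen-strep; HGC-27 in DMEM:Ham's 12 (1:1) with 5% FCS.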

[5] = system: c-Myc protein levels in PC-3M-luc cells; experiment: Western blot of c-Myc protein levels; type: cell-based, human; conditions: 24 h
HGC-27 cells = experiment: Cell viability assay; type: cell-based; conditions: Homo sapiens
Summary of the method: as §2

PC-3M-luc cells [6] = experiment: Migration assay; type: cell-based, human
PC-3M-luc cells [7] = experiment: Colony Forming Unit; type: cell-based, human
Summary of the method: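 PC-3M-luc cells were grown in RPMI 1640 with 10% FBS, 2 mM glutamine and 1% pen-strep, then seeded at 250 cells per well. After 2–3 h, test compound or vehicle was added (0.5% DMSO final) and plates were incubated 7 days at 37 °C, 5% CO2. Cells were PBS-washed, fixed in 4% PFA for 20 min at RT and stained with 0.01% crystal violet for 30 min. Colonies were then counted.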

Sirt2_56-356 [8] = molecular target: T4, Sirt2_56-356; experiment: Fluorescence polarization assay; type: binding
[9] = system: KRas4a fatty acylation in HEK293T cells; experiment: In cell inhibition of SIRT2 defatty-acylation of KRas-4a; type: cell-based, human; conditions: 25 μM
PC-3M-luc cells [10] = experiment: Cell viability assay; type: cell-based, human; conditions: 3 days vs 5 days
Sirt2 = molecular target: T6, Sirt2 (Homo sapiens, UniProt Q8IXJ6); experiment: Determination of kinetic parameters for ZMAL and ZMML; type: biochemical; conditions: substrate of Sirt2; mean ± SD (n = 3)
T6 sequence (Q8IXJ6 56-356): T4 sequence (Q8IXJ6 56-356)

human recombinant HDAC1, sequence (Q13547 whole entry): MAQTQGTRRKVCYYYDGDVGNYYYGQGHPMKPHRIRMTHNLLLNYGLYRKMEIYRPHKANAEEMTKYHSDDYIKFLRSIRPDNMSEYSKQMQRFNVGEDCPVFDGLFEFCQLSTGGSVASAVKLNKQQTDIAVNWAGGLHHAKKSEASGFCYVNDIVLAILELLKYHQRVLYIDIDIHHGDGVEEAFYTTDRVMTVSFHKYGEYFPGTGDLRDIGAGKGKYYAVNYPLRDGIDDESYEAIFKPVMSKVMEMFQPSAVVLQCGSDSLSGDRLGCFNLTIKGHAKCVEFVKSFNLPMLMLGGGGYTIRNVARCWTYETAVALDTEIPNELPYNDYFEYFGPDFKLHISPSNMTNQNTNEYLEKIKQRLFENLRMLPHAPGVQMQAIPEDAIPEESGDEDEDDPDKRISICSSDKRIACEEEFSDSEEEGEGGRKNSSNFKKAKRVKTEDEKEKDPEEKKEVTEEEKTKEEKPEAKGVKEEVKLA

IC50 (Sirt1_134-747) [µM]	IC50 [1] [µM]	IC50 (Sirt3_118-395) [µM]	IC50 (human recombinant HDAC1) [µM]	IC50 (Sirt2_56-356 [3]) [µM]	IC50 (human recombinant HDAC6) [µM]	Km (Sirt2) [µM]	SMILES	other results
> 100	0.4 ± 0.02	> 100	> 100	0.17 ± 0.02	> 100		Cc1ccc(Cn2cc(COc3cccc(Cc4cnc(NC(=O)CSc5nc(C)cc(C)n5)s4)c3)nn2)cc1 [Compound 9]	IC50 (Sirt2_56-356 [2]): 2 ± 0.3 µM
> 100	0.098 ± 0.004	> 100	> 100	0.12 ± 0.01	> 100		Cc1cc(C)nc(SCC(=O)Nc2ncc(Cc3cccc(OCc4cn(Cc5ccc(OCCN6CCOCC6)cc5)nn4)c3)s2)n1 [Compound 12]	acetylation levels of α-tubulin [4]: elevated; NanoBRET binding in digitonin permeabilized vs untreated cells ([1]; digitonin 50 μg mL−1): None of the tested compounds revealed significant differences in the NanoBRET signals between permeabilized (digitonin) and untreated cells; GI50 (HEK293T cells): 7.7 ± 0.71 µM; c-Myc protein levels (in words) ([5]; 10 μM): completely absent; concentration dependence of c-Myc levels [5]: reduced in a concentration-dependent manner; GI50 (HGC-27 cells): 8.21 ± 0.59 µM; concentration-dependent effect on cell migration (PC-3M-luc cells [6]): concentration-dependent inhibition of migration; effect on colony formation (in words) (PC-3M-luc cells [7]): Colony formation was almost completely prevented; IC50 (Sirt2_56-356 [8]): 0.07 ± 0.02 µM; KRas4a acylation levels (in words) [9]: increased acylation levels of KRas4a compared to DMSO treated cells; dependence of the effect on cell viability on incubation time (PC-3M-luc cells [10]): higher effects on the cell viability of PC-3M-luc cells could be observed after prolonged incubation time
						510 ± 95	CC(=O)NCCCCC(NC(=O)OCc1ccccc1)C(=O)Nc1ccc2c(C)cc(=O)oc2c1 (centres unmarked) [ZMAL, Z-(Ac)Lys-AMC]	
						6.7 ± 1	CCCCCCCCCCCCCC(=O)NCCCCC(NC(=O)OCc1ccccc1)C(=O)Nc1ccc2c(C)cc(=O)oc2c1 (centres unmarked) [ZMML]	
